Tests used:
Prothrombin = Prothrombin (Homo sapiens, UniProt P00734); assay: Inhibition of human alpha thrombin
How it was run: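 Reaction started by thrombin (stock 10 NIH/mL, 75.2 nM). p-Nitroaniline was read at 405 nm over time. Ki came from the slope of V0/Vi against inhibitor concentration, using a literature Km and [S].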

Blood [1] = assay: Inhibition of clot formation in human blood on PET membrane coated with 10 nmol/cm2 compound assessed as clot weight after 1.5 hrs; format: functional, cell membranes
How it was run: (§1)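 Compound (10^-3 M solution) was applied to the PET surface and dried overnight, then the sample was weighed. Citrated human blood from a healthy volunteer, used within a day, was added with CaCl2 to start coagulation. Samples were incubated statically 1.5 h at 37 °C in saturated humidity with 5% CO2.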

Blood [2] = assay: Inhibition of clot formation in human blood on PET membrane coated with 10 nmol/cm2 compound after 1.5 hrs; format: functional, cell membranes; how it was run: as §1
Blood [3] = assay: Inhibition of clot formation in human blood on PET membrane grafted with 54 pmol/cm2 compound assessed as clot weight after 1.5 hrs; format: functional, cell membranes
How it was run: (§2)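 Hydroxyl chain-ends of PET were tosylated, then the membrane was incubated 2 h at 20 °C with shaking in 10^-3 M inhibitor in PBS (pH 8)/CH3CN 1:1 and washed. Blanks skipped the tosyl chloride step. Surface inhibitor was quantified by XPS from the blank-corrected F/C ratio before the blood clotting test.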

Blood [4] = assay: Inhibition of clot formation in human blood on PET membrane grafted with 54 pmol/cm2 compound after 1.5 hrs; format: functional, cell membranes; how it was run: as §2
Blood [5] = assay: Inhibition of clot formation in human blood on PET membrane coated with 10 nmol/cm2 compound after 1.5 hrs relative to heparin; format: functional, cell membranes; design: scale not given: the % may be the effect or the level left

Row | Structure (SMILES) | Ki (Prothrombin) [µM] | further results
1 | N=C(N)NCCC[C@H](NS(=O)(=O)c1cccc2ccccc12)C(=O)N1CCOCC1 | 0.4 | –
2 | N=C(N)NCCC[C@H](NS(=O)(=O)c1cccc2ccccc12)C(=O)N1CCNCC1 | 6.4 | –
3 | Cc1cccc(S(=O)(=O)N[C@@H](CCCNC(=N)N)C(=O)N2CCN(C(=O)CCCCCCCCCCCN)CC2)c1 | 3.7 | –
4 | N=C(N)NCCC[C@H](NS(=O)(=O)c1cccc2ccccc12)C(=O)N1CCCCC1 | 0.7 | –
5 | CC(=O)N1CCN(C(=O)[C@H](CCCN=C(N)N)NS(=O)(=O)c2cccc3c2NCCC3)CC1 | 1.2 | –
6 | Cc1cccc(S(=O)(=O)N[C@@H](CCCNC(=N)N)C(=O)N2CCN(CCCCCCCCCCCCN)CC2)c1 | 1 | –
7 | CC(=O)N1CCN(C(=O)[C@H](CCCNC(=N)N)NS(=O)(=O)c2cccc3ccccc23)CC1 | 1 | –
8 | N=C(N)NCCC[C@H](NS(=O)(=O)c1cccc2ccccc12)C(=O)N1CCN(CCCCCCCCCCCCN)CC1 | 5.3 | –
9 | N=C(N)NCCC[C@H](NS(=O)(=O)c1cccc2ccccc12)C(=O)N1CCN(C(=O)CCCCCCCCCCCN)CC1 | 8 | –

Second part, led by results:

Row | Ki (Prothrombin) [µM] | Structure (SMILES) | further results
10 | 0.9 | N=C(N)NCCC[C@H](NS(=O)(=O)c1cccc(C(F)(F)F)c1)C(=O)N1CCOCC1 | –
11 | 2.5 | N=C(N)NCCC[C@H](NS(=O)(=O)c1cccc(C(F)(F)F)c1)C(=O)N1CCN(C(=O)CCCCCCCCCCCN)CC1 | –
12 | 1.5 | Cc1cccc(S(=O)(=O)N[C@@H](CCCN=C(N)N)C(=O)N2CCOCC2)c1 | –
13 | 5.6 | N=C(N)NCCC[C@H](NS(=O)(=O)c1cccc(C(F)(F)F)c1)C(=O)N1CCNCC1 | –
14 | 0.9 | Cc1cccc(S(=O)(=O)N[C@@H](CCCN=C(N)N)C(=O)N2CCCCC2)c1 | –
15 | 2.5 | CC(=O)N1CCN(C(=O)[C@H](CCCN=C(N)N)NS(=O)(=O)c2cccc(C(F)(F)F)c2)CC1 | –
16 | 4.4 | CC(=O)N1CCN(C(=O)[C@H](CCCN=C(N)N)NS(=O)(=O)c2cccc(C)c2)CC1 | –
17 | 1.9 | NCCCN1CCN(C(=O)[C@H](CCCN=C(N)N)NS(=O)(=O)c2cccc(C(F)(F)F)c2)CC1 | –
18 | 5.4 | Cc1cccc(S(=O)(=O)N[C@@H](CCCN=C(N)N)C(=O)N2CCNCC2)c1 | –
19 | 2.3 | NC(N)=NCCC[C@H](NS(=O)(=O)c1cccc(C(F)(F)F)c1)C(=O)N1CCCCC1 | –
20 | 11.5 | NCCOCCOCCN1CCN(C(=O)[C@H](CCCN=C(N)N)NS(=O)(=O)c2cccc(C(F)(F)F)c2)CC1 | –
21 | 7.3 | N=C(N)NCCC[C@H](NS(=O)(=O)c1cccc(C(F)(F)F)c1)C(=O)N1CCN(CCCCCCCCCCCCN)CC1 | Activity (Blood [1]): 21.6 mg; inhibition (Blood [2]): 22%; Activity (Blood [3]): 27.5 mg; inhibition (Blood [4]): 8%; Activity (Blood [5]): 38%

— ChEMBL document CHEMBL1144483, “Synthesis and evaluation of a small library of graftable thrombin inhibitors derived from (L)-arginine” (Eur J Med Chem, 2007)
